Source: ChEMBL document CHEMBL1150300, “Synthesis of 5-chloro-N-aryl-1H-indole-2-carboxamide derivatives as inhibitors of human liver glycogen phosphorylase a” (Bioorg Med Chem, 2008)

Tests used:
[1] = target: T1, Glycogen phosphorylase, liver form (Homo sapiens, UniProt P06737); assay: Inhibition of human liver glycogen phosphorylase a
T1 sequence (P06737 whole entry): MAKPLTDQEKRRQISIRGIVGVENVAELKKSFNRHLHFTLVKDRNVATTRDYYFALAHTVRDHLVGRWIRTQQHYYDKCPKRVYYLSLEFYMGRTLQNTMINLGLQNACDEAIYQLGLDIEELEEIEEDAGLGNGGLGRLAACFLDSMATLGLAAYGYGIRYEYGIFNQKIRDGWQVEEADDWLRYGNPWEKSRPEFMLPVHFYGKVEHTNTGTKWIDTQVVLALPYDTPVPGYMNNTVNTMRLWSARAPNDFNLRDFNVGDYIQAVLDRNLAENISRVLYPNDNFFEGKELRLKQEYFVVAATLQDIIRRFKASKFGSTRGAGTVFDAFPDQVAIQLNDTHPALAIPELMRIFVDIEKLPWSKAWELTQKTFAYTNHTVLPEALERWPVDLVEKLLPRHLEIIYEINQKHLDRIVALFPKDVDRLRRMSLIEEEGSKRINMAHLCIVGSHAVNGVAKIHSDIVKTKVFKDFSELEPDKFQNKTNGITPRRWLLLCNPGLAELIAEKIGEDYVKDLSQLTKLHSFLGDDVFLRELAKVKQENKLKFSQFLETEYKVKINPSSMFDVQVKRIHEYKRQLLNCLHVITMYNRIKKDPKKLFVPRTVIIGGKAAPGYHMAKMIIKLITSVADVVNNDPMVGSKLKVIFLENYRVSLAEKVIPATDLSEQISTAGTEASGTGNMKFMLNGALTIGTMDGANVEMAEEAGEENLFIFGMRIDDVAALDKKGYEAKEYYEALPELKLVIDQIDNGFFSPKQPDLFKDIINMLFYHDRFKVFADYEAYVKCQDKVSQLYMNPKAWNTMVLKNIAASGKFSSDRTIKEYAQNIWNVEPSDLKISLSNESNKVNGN

Mus musculus [2] = assay: Hypoglycemic activity against C57BL/KsJ db/db mouse assessed as reduction of blood glucose at 30 mg/kg, po after 2 hrs relative to control; assay type: functional; design: scale not given: the % may be the effect or the level left
In short: (§1)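 Male C57BL/KsJ db/db mice, 6 weeks old, on commercial diet, grouped (n = 6) to uniform blood glucose and body weight; non-fasted pre-dose glucose measured next day. Single oral dose at 10 mL/kg; blood glucose measured at 2 h. Activity given as percentage decrease versus vehicle-treated controls, significance by unpaired t-test on mean glucose.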

Hepatocyte = assay: Inhibition of glucagon-induced glycogenolysis in Sprague-Dawley rat hepatocytes; assay type: functional, cell-based
In short: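 Hepatocytes from fed male Sprague-Dawley rats (150–200 g), viability >85%, plated on collagen at 2.5 × 10⁵ cells/well. Washed cells incubated 30 min at 37 °C in glucose-free/calcium-free Hanks buffer with 0.1% DMSO and inhibitor at 0.1–10 µM, with or without 10 nM glucagon. Medium glucose read by glucose oxidase/peroxidase; IC50 by logistic regression.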

Mus musculus [3] = assay: Hypoglycemic activity against C57BL/KsJ db/db mouse assessed as reduction of blood glucose at 50 mg/kg, po after 2 hrs relative to control; assay type: functional; design: scale not given: the % may be the effect or the level left; in short: as §1

IC50 [1] | Structure (SMILES) | also measured
2500 nM | COc1cc(NC(=O)c2cc3cc(Cl)ccc3[nH]2)ccc1C(O)CO (configuration not stated) | –
2100 nM | O=C(Nc1ccc(C(O)CO)c([N+](=O)[O-])c1)c1cc2cc(Cl)ccc2[nH]1 (configuration not stated) | –
> 10000 nM | CC(C)(O)C(O)c1ccc(NC(=O)c2cc3cc(Cl)ccc3[nH]2)cc1 (configuration not stated) | –
7400 nM | O=C(Nc1ccc(C(O)CO)c(-c2ccccc2)c1)c1cc2cc(Cl)ccc2[nH]1 (configuration not stated) | –
340 nM | O=C(Nc1ccc(C(O)CO)c(F)c1)c1cc2cc(Cl)ccc2[nH]1 (configuration not stated) | –
5800 nM | O=C(Nc1ccc(C(CO)CO)cc1)c1cc2cc(Cl)ccc2[nH]1 | –
2600 nM | Cc1cc(C(O)CO)ccc1NC(=O)c1cc2cc(Cl)ccc2[nH]1 (configuration not stated) | –
1700 nM | Nc1cc(NC(=O)c2cc3cc(Cl)ccc3[nH]2)ccc1C(O)CO (configuration not stated) | –
250 nM | O=C(Nc1ccc(C(O)CO)cn1)c1cc2cc(Cl)ccc2[nH]1 (configuration not stated) | Activity (Mus musculus [2]): 13%; IC50 (Hepatocyte): 620 nM; Activity (Mus musculus [3]): 26%
4400 nM | O=C(Nc1ccc(C(O)CO)nc1)c1cc2cc(Cl)ccc2[nH]1 (configuration not stated) | –
440 nM | O=C(Nc1cnc(C(O)CO)cn1)c1cc2cc(Cl)ccc2[nH]1 (configuration not stated) | –
3100 nM | O=C(Nc1ncc(C(O)CO)s1)c1cc2cc(Cl)ccc2[nH]1 (configuration not stated) | –
> 10000 nM | O=C(Nc1ccc(CCCO)cc1)c1cc2cc(Cl)ccc2[nH]1 | –
6200 nM | O=C(Nc1cccc(CCO)c1)c1cc2cc(Cl)ccc2[nH]1 | –
900 nM | O=C(Nc1ccc(C(O)CO)cc1)c1cc2cc(Cl)ccc2[nH]1 (configuration not stated) | –
1600 nM | O=C(Nc1ccc(CO)cc1)c1cc2cc(Cl)ccc2[nH]1 | –
1200 nM | O=C(Nc1ccc(CCO)cc1)c1cc2cc(Cl)ccc2[nH]1 | –
420 nM | O=C(Nc1ccc(C(O)CO)cc1F)c1cc2cc(Cl)ccc2[nH]1 (configuration not stated) | –
3600 nM | COCC(O)c1ccc(NC(=O)c2cc3cc(Cl)ccc3[nH]2)cc1 (configuration not stated) | –
1100 nM | O=C(Nc1ccc(C(O)CO)cc1Cl)c1cc2cc(Cl)ccc2[nH]1 (configuration not stated) | –
> 10000 nM | O=C(Nc1ccccc1CCO)c1cc2cc(Cl)ccc2[nH]1 | –
> 10000 nM | O=C(Nc1nc(C(O)CO)cs1)c1cc2cc(Cl)ccc2[nH]1 (configuration not stated) | –
– | O=C(N[C@@H](Cc1ccc(F)cc1)C(=O)N1CCC(O)CC1)c1cc2cc(Cl)ccc2[nH]1 | IC50 (Hepatocyte): 1700 nM; Activity (Mus musculus [3]): 20%
